Experimental data as given in ChEMBL document CHEMBL3616437, “Thiazole compounds with activity against Cryptococcus gattii and Cryptococcus neoformans in vitro” (Eur J Med Chem, 2015).
≈ marks a conversion by molar mass, not a printed value.

Legend:
[1] = system: Cryptococcus gattii species complex; assay: Antifungal activity against Cryptococcus gattii 23/10993 after 48 to 72 hrs by broth microdilution method; assay type: functional, Cryptococcus bacillisporus
Outline: (§1)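 CLSI M27-A3 broth microdilution in RPMI with L-glutamine, buffered to pH 7.0 with 0.165 M MOPS. Colonies grown twice on SDA, 48 h at 35°C. Inoculum set to 70% transmittance at 530 nm, then diluted to 1-5 x10^3 cells/mL. Test agents dissolved in DMSO, serially diluted, tested at 0.1 to 62.5 µM. Plates held at 35°C for 48-72 h. MIC is the lowest concentration giving an optically clear well, read visually against drug-free growth controls.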

Cryptococcus neoformans [2] = assay: Antifungal activity against Cryptococcus neoformans VM-MCMMPI after 48 to 72 hrs by broth microdilution method; assay type: functional
Outline: (§2)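 CLSI M27-A3 broth microdilution. Isolates subcultured twice on SDA, 48 h at 35°C. Saline suspension adjusted to 70% transmittance at 530 nm, then diluted to 1-5 x10^3 cells/mL in RPMI with L-glutamine, 0.165 M MOPS, pH 7.0. Compounds in DMSO, tested at […]. 35°C for 48-72 h. MIC read visually as the lowest concentration giving an optically clear well.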

[3] = system: Cryptococcus gattii species complex; assay: Antifungal activity against Cryptococcus gattii L27/01 after 48 to 72 hrs by broth microdilution method; assay type: functional, Cryptococcus bacillisporus; outline: as §1
[4] = system: Cryptococcus gattii species complex; assay: Antifungal activity against Cryptococcus gattii LMM818 after 48 to 72 hrs by broth microdilution method; assay type: functional, Cryptococcus bacillisporus; outline: as §1
[5] = system: Cryptococcus gattii species complex; assay: Antifungal activity against Cryptococcus gattii L28/02 after 48 to 72 hrs by broth microdilution method; assay type: functional, Cryptococcus bacillisporus; outline: as §1
[6] = system: Cryptococcus gattii species complex; assay: Antifungal activity against Cryptococcus gattii 547/OTTI-97-PI-10 after 48 to 72 hrs by broth microdilution method; assay type: functional, Cryptococcus bacillisporus; outline: as §1
[7] = system: Cryptococcus gattii species complex; assay: Antifungal activity against Cryptococcus gattii 135L/03 after 48 to 72 hrs by broth microdilution method; assay type: functional, Cryptococcus bacillisporus; outline: as §1
Cryptococcus neoformans [8] = assay: Antifungal activity against Cryptococcus neoformans 28JF after 48 to 72 hrs by broth microdilution method; assay type: functional; outline: as §2
Cryptococcus neoformans [9] = assay: Antifungal activity against Cryptococcus neoformans ATCC 24067 after 48 to 72 hrs by broth microdilution method; assay type: functional; outline: as §2
[10] = Cytotoxicity against C57BL/6 mouse peritoneal macrophages assessed as cell viability measured after 48 hrs by MTT assay; assay type: cell-based; conditions: C57BL/6, Peritoneal macrophage cell
Outline: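 Thioglycollate-elicited peritoneal macrophages from male C57BL/6 mice, 6–8 weeks old, in RPMI with 10% FBS. Seeded 1 x 10^5 cells/well, pre-incubated 24 h at 37°C. Exposed 48 h at 37°C, 5% CO2, to eight nonserial dilutions from 100 to 0.0128 µM, with 0.5% DMSO control. MTT read-out, % inhibition versus DMSO control. IC50 reported as median with 95% CI. Triplicate, two independent experiments.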

Cryptococcus neoformans [11] = assay: Ratio of compound MIC for Cryptococcus neoformans LMM820 in presence of amphotericin B to compound MIC for Cryptococcus neoformans LMM820 in absence of amphotericin B by checkerboard microtiter test; assay type: functional
Outline: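 Checkerboard microdilution: eight two-fold dilutions of test compound (0.11 to 15.6 µM) crossed with amphotericin B (0.025 to 3.9 µM, in DMSO) or fluconazole (0.48 to 62.5 µM, in water). Inoculum per CLSI M27-A3 in RPMI-MOPS pH 7.0, 1-5 x10^3 cells/mL. Growth 48 to 72 h. Effective MIC is the combination concentration giving complete inhibition. FICs derived from MICs in combination versus alone.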

[12] = system: Cryptococcus gattii species complex; assay: Antifungal activity against Cryptococcus gattii ICB181 after 48 to 72 hrs by broth microdilution method; assay type: functional, Cryptococcus bacillisporus; outline: as §1
Cryptococcus neoformans [13] = assay: Antifungal activity against Cryptococcus neoformans 5396 after 48 to 72 hrs by broth microdilution method; assay type: functional; outline: as §2
[14] = Selectivity index, ratio of IC50 for C57BL/6 mouse peritoneal macrophages to MIC for Cryptococcus neoformans ATCC 24067
Outline: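 SI = IC50/MIC. Thioglycollate-elicited peritoneal macrophages from C57BL/6 mice are seeded at 1 x 10^5/well. They are exposed for 48 h at 37°C to eight concentrations from 100 to 0.0128 µM. Viability read by MTT versus 0.5% DMSO control, triplicate in two experiments.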

[15] = system: Cryptococcus gattii species complex; assay: Antifungal activity against Cryptococcus gattii L24/01 after 48 to 72 hrs by broth microdilution method; assay type: functional, Cryptococcus bacillisporus; outline: as §1
[16] = system: Cryptococcus bacillisporus; assay: Antifungal activity against Cryptococcus gattii ATCC 32608 after 48 to 72 hrs by broth microdilution method; assay type: functional; outline: as §1
Cryptococcus neoformans [17] = assay: Antifungal activity against Cryptococcus neoformans F10 after 48 to 72 hrs by broth microdilution method; assay type: functional; outline: as §2
[18] = system: Cryptococcus gattii species complex; assay: Antifungal activity against Cryptococcus gattii 196L/03 after 48 to 72 hrs by broth microdilution method; assay type: functional, Cryptococcus bacillisporus; outline: as §1
Cryptococcus neoformans [19] = assay: Antifungal activity against Cryptococcus neoformans ATCC 28957 after 48 to 72 hrs by broth microdilution method; assay type: functional; outline: as §2
Cryptococcus neoformans [20] = assay: Antifungal activity against Cryptococcus neoformans LMM820 after 48 to 72 hrs by broth microdilution method; assay type: functional; outline: as §2
[21] = system: Cryptococcus gattii species complex; assay: Antifungal activity against Cryptococcus gattii 1913ER after 48 to 72 hrs by broth microdilution method; assay type: functional, Cryptococcus bacillisporus; outline: as §1
Cryptococcus neoformans [22] = assay: Antifungal activity against Cryptococcus neoformans WP after 48 to 72 hrs by broth microdilution method; assay type: functional; outline: as §2
Cryptococcus neoformans [23] = assay: Antifungal activity against Cryptococcus neoformans 27JF after 48 to 72 hrs by broth microdilution method; assay type: functional; outline: as §2
Cryptococcus neoformans [24] = assay: Antifungal activity against Cryptococcus neoformans ATCC 62066 after 48 to 72 hrs by broth microdilution method; assay type: functional
Cryptococcus neoformans [25] = assay: Antifungal activity against Cryptococcus neoformans CN31 after 48 to 72 hrs by broth microdilution method; assay type: functional; outline: as §2
[26] = Selectivity index, ratio of IC50 for African green monkey Vero cells to MIC for Cryptococcus neoformans ATCC 24067; assay type: toxicity, cell-based
Cryptococcus neoformans [27] = assay: Antifungal activity against Cryptococcus neoformans 96806 after 48 to 72 hrs by broth microdilution method; assay type: functional; outline: as §2
Vero = assay: Cytotoxicity against African green monkey Vero cells assessed as cell viability measured after 48 hrs by MTT assay; assay type: cell-based; conditions: Chlorocebus sabaeus
Outline: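 VERO cells in D-MEM with 5% FBS, used up to 20 passages. Seeded 1 x 10^4 cells/well, pre-incubated 24 h at 37°C. Exposed 48 h at 37°C, 5% CO2, to eight nonserial dilutions from 100 to 0.0128 µM, with 0.5% DMSO control. MTT reduction read-out, corrected for background and blank. IC50 reported as median with 95% CI. Triplicate, two independent experiments.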

MIC [1]: 1.9 µM (≈ 0.542 µg/mL)
MIC (Cryptococcus neoformans [2]): 1.4 µM (≈ 0.4 µg/mL)
MIC [3]: 1 µM (≈ 0.285 µg/mL)
MIC [4]: 2.2 µM (≈ 0.628 µg/mL)
MIC [5]: 1.9 µM (≈ 0.542 µg/mL)
MIC [6]: 1.9 µM (≈ 0.542 µg/mL)
MIC [7]: 1.9 µM (≈ 0.542 µg/mL)
MIC (Cryptococcus neoformans [8]): 2.7 µM (≈ 0.771 µg/mL)
MIC (Cryptococcus neoformans [9]): 0.9 µM (≈ 0.257 µg/mL)
MIC [12]: 0.7 µM (≈ 0.2 µg/mL)
MIC (Cryptococcus neoformans [13]): 1.4 µM (≈ 0.4 µg/mL)
MIC [15]: 1.4 µM (≈ 0.4 µg/mL)
MIC [16]: 1.4 µM (≈ 0.4 µg/mL)
MIC (Cryptococcus neoformans [17]): 1.7 µM (≈ 0.485 µg/mL)
MIC [18]: 1.4 µM (≈ 0.4 µg/mL)
MIC (Cryptococcus neoformans [19]): 1.2 µM (≈ 0.342 µg/mL)
MIC (Cryptococcus neoformans [20]): 1.7 µM (≈ 0.485 µg/mL)
MIC [21]: 1.4 µM (≈ 0.4 µg/mL)
MIC (Cryptococcus neoformans [22]): 2.2 µM (≈ 0.628 µg/mL)
MIC (Cryptococcus neoformans [23]): 2.4 µM (≈ 0.685 µg/mL)
MIC (Cryptococcus neoformans [24]): 1.2 µM (≈ 0.342 µg/mL)
MIC (Cryptococcus neoformans [25]): 1.4 µM (≈ 0.4 µg/mL)
MIC (Cryptococcus neoformans [27]): 1.9 µM (≈ 0.542 µg/mL)
Compound: C(=N\Nc1nc(-c2ccccc2)cs1)/C1CCCCC1
MFC [1]: 7.8 µM (≈ 2.23 µg/mL)
MFC (Cryptococcus neoformans [2]): 3.9 µM (≈ 1.11 µg/mL)
MFC [3]: 1.9 µM (≈ 0.542 µg/mL)
MFC [4]: 3.9 µM (≈ 1.11 µg/mL)
MFC [5]: 7.8 µM (≈ 2.23 µg/mL)
MFC [6]: 7.8 µM (≈ 2.23 µg/mL)
MFC [7]: 3.9 µM (≈ 1.11 µg/mL)
MFC (Cryptococcus neoformans [8]): 7.8 µM (≈ 2.23 µg/mL)
IC50 [10]: > 100 µM
fractional inhibitory concentration index (FICI) (Cryptococcus neoformans [11]): 4.3
MFC [12]: 3.9 µM (≈ 1.11 µg/mL)
MFC (Cryptococcus neoformans [13]): 1.9 µM (≈ 0.542 µg/mL)
Ratio [14]: 111
MFC [15]: 3.9 µM (≈ 1.11 µg/mL)
MFC [16]: 1.9 µM (≈ 0.542 µg/mL)
MFC (Cryptococcus neoformans [17]): 3.9 µM (≈ 1.11 µg/mL)
MFC [18]: 3.9 µM (≈ 1.11 µg/mL)
MFC (Cryptococcus neoformans [19]): 7.8 µM (≈ 2.23 µg/mL)
MFC (Cryptococcus neoformans [20]): 1.9 µM (≈ 0.542 µg/mL)
MFC [21]: 7.8 µM (≈ 2.23 µg/mL)
MFC (Cryptococcus neoformans [22]): 3.9 µM (≈ 1.11 µg/mL)
MFC (Cryptococcus neoformans [23]): 7.8 µM (≈ 2.23 µg/mL)
MFC (Cryptococcus neoformans [24]): 7.8 µM (≈ 2.23 µg/mL)
MFC (Cryptococcus neoformans [25]): 1.9 µM (≈ 0.542 µg/mL)
selectivity ratio [26]: 111
MFC (Cryptococcus neoformans [27]): 3.9 µM (≈ 1.11 µg/mL)
IC50 (Vero): > 100 µM
